Assay results taken from ChEMBL document CHEMBL1811906, “Synthesis and evaluation of strand and turn modified ring-extended gramicidin S derivatives” (Bioorg Med Chem, 2011).
Values after ≈ are worked out from the molar mass of the structure shown. Residues, ends and D or L forms follow the SMILES beside them.

Tests used:
[1] = tested on: Staphylococcus epidermidis; assay: Antimicrobial activity against Staphylococcus epidermidis ATCC 12228 after 24 hrs by broth dilution method; format: functional; conditions: ATCC 12228, 24 h
In short: (§1)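 Strains stored at −70 °C, grown at 30 °C on blood agar, suspended in physiological saline to OD595 0.1, diluted 10× in saline. 2 µL inoculum added to 100 µL nutrient broth with yeast extract. Peptides dissolved in ethanol (4 g/L), diluted in water (1 g/L), then two-fold in broth (64 to 1 mg/L). Incubated at 30 °C; MIC read as lowest concentration inhibiting growth at 24 h.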

Enterobacter cloacae = assay: Antimicrobial activity against Enterobacter cloacae 1190900252 after 24 hrs by broth dilution method; format: functional; conditions: Enterobacter cloacae, 1190900252, 24 h; in short: as §1
Escherichia coli = assay: Antimicrobial activity against Escherichia coli ATCC 25922 after 24 hrs by broth dilution method; format: functional; conditions: ATCC 25922, 24 h; in short: as §1
Enterococcus faecalis = assay: Antimicrobial activity against Enterococcus faecalis ATCC 29212 after 24 hrs by broth dilution method; format: functional; conditions: ATCC 29212, 24 h; in short: as §1
[2] = Toxicity in human erythrocytes assessed as hemolytic activity after 4 hrs; format: cell-based; conditions: erythrocyte
In short: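 Heparinized fresh blood spun at 1000 g, 10 °C; erythrocytes washed three times in 0.85% saline and diluted to 1/25 packed volume. Peptide stocks 1.5 mM in 30% DMSO/saline, serially two-fold diluted in saline. Cells added, then incubated 4 h at 37 °C and centrifuged. Supernatant A405 read against 1% Triton X-100 as full lysis; single experiment run in triplicate.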

Klebsiella pneumoniae = assay: Antimicrobial activity against Klebsiella pneumoniae 1190901525 after 24 hrs by broth dilution method; format: functional; conditions: Klebsiella pneumoniae, 1190901525, 24 h; in short: as §1
Staphylococcus aureus = assay: Antimicrobial activity against Staphylococcus aureus ATCC 29213 after 24 hrs by broth dilution method; format: functional; conditions: ATCC 29213, 24 h; in short: as §1
Proteus mirabilis = assay: Antimicrobial activity against Proteus mirabilis 1190901236 after 24 hrs by broth dilution method; format: functional; conditions: Proteus mirabilis, 1190901236, 24 h; in short: as §1
Bacillus cereus = assay: Antimicrobial activity against Bacillus cereus ATCC 11778 after 24 hrs by broth dilution method; format: functional; conditions: ATCC 11778, 24 h; in short: as §1
Pseudomonas aeruginosa = assay: Antimicrobial activity against Pseudomonas aeruginosa ATCC 27853 after 24 hrs by broth dilution method; format: functional; conditions: ATCC 27853, 24 h; in short: as §1

| MIC [1] [µg/mL] | MIC (Enterobacter cloacae) [µg/mL] | MIC (Escherichia coli) [µg/mL] | MIC (Enterococcus faecalis) [µg/mL] | MIC (Klebsiella pneumoniae) [µg/mL] | MIC (Staphylococcus aureus) [µg/mL] | MIC (Proteus mirabilis) [µg/mL] | MIC (Bacillus cereus) [µg/mL] | MIC (Pseudomonas aeruginosa) [µg/mL] | Compound | HD100 [2] [µM] |
| --- | --- | --- | --- | --- | --- | --- | --- | --- | --- | --- |
| 8 (≈ 5.06 µM) | 32 (≈ 20.2 µM) | 64 (≈ 40.5 µM) | 16 (≈ 10.1 µM) | 32 (≈ 20.2 µM) | 8 (≈ 5.06 µM) | > 64 | 16 (≈ 10.1 µM) | 8 (≈ 5.06 µM) | CC(C)C[C@@H]1NC(=O)[C@H](CCCN)NC(=O)[C@H](C(C)C)NC(=O)[C@@H]2CCCN2C(=O)[C@@H](Cc2ccccc2)NC(=O)[C@H](CC(C)C)NC(=O)[C@H](CCCN)NC(=O)[C@H](C(C)C)NC(=O)[C@H](CCCN)NC(=O)[C@H](CC(C)C)NC(=O)[C@@H]2CCCN2C(=O)[C@@H](Cc2ccccc2)NC(=O)[C@H](C(C)C)NC(=O)[C@@H](CCCN)NC1=O | 125 |
| 8 (≈ 5.06 µM) | 64 (≈ 40.5 µM) | 32 (≈ 20.2 µM) | 8 (≈ 5.06 µM) | 64 (≈ 40.5 µM) | 16 (≈ 10.1 µM) | > 64 | 16 (≈ 10.1 µM) | 64 (≈ 40.5 µM) | CC(C)C[C@@H]1NC(=O)[C@H](CCCN)NC(=O)[C@H](C(C)C)NC(=O)[C@@H]2CCCN2C(=O)[C@@H](Cc2ccccc2)NC(=O)[C@H](CC(C)C)NC(=O)[C@H](CCCN)NC(=O)[C@H](C(C)C)NC(=O)[C@H](CCCN)NC(=O)[C@H](CC(C)C)NC(=O)[C@@H]2CCCN2C(=O)[C@@H](Cc2ccccc2)NC(=O)[C@H](C(C)C)NC(=O)[C@H](CCCN)NC1=O | 3.9 |
| 4 (≈ 2.38 µM) | 32 (≈ 19.1 µM) | 16 (≈ 9.54 µM) | 8 (≈ 4.77 µM) | 32 (≈ 19.1 µM) | 4 (≈ 2.38 µM) | > 64 | 2 (≈ 1.19 µM) | 16 (≈ 9.54 µM) | CC(C)C[C@@H]1NC(=O)[C@H](CCCN)NC(=O)[C@H](C(C)C)NC(=O)[C@@H]2CCCN2C(=O)[C@@H](Cc2ccccc2)NC(=O)[C@H](CC(C)C)NC(=O)[C@H](CCCN)NC(=O)[C@H](C(C)C)NC(=O)[C@H](CCCN)NC(=O)[C@H](CC(C)C)NC(=O)[C@@H]2O[C@H](CNC(=O)[C@H](C(C)C)NC(=O)[C@H](CCCN)NC1=O)[C@@H](OCc1ccccc1)[C@@H]2OCc1ccccc1 | 15.6 |
| 4 (≈ 2.67 µM) | 16 (≈ 10.7 µM) | 8 (≈ 5.34 µM) | 8 (≈ 5.34 µM) | 16 (≈ 10.7 µM) | 8 (≈ 5.34 µM) | > 64 | 4 (≈ 2.67 µM) | 16 (≈ 10.7 µM) | CC(C)C[C@@H]1NC(=O)[C@H](CCCN)NC(=O)[C@H](C(C)C)NC(=O)[C@@H]2CCCN2C(=O)[C@@H](Cc2ccccc2)NC(=O)[C@H](CC(C)C)NC(=O)[C@H](CCCN)NC(=O)[C@H](C(C)C)NC(=O)[C@H](CCCN)NC(=O)[C@H](CC(C)C)NC(=O)[C@@H]2O[C@H](CNC(=O)[C@H](C(C)C)NC(=O)[C@H](CCCN)NC1=O)[C@@H](O)[C@@H]2O | 31.3 |
| 8 (≈ 4.79 µM) | 64 (≈ 38.3 µM) | 64 (≈ 38.3 µM) | 64 (≈ 38.3 µM) | 64 (≈ 38.3 µM) | 64 (≈ 38.3 µM) | > 64 | 16 (≈ 9.58 µM) | > 64 | CC(C)C[C@@H]1NC(=O)[C@H](CCCCN)NC(=O)[C@H](C(C)C)NC(=O)[C@@H]2CCCN2C(=O)[C@@H](Cc2ccc(O)cc2)NC(=O)[C@H](CC(C)C)NC(=O)[C@H](CCCCN)NC(=O)[C@H](C(C)C)NC(=O)[C@H](CCCCN)NC(=O)[C@H](CC(C)C)NC(=O)[C@@H]2CCCN2C(=O)[C@@H](Cc2ccc(O)cc2)NC(=O)[C@H](C(C)C)NC(=O)[C@@H](CCCCN)NC1=O (HELM PEPTIDE1{K.L.[dK].V.[dY].P.L.K.V.K.L.[dY].P.V}$PEPTIDE1,PEPTIDE1,1:R1-14:R2$$$V2.0) | 500 |
| 64 (≈ 38.3 µM) | > 64 | > 64 | 32 (≈ 19.2 µM) | > 64 | > 64 | > 64 | 32 (≈ 19.2 µM) | > 64 | CC(C)C[C@@H]1NC(=O)[C@H](CCCCN)NC(=O)[C@H](C(C)C)NC(=O)[C@@H]2CCCN2C(=O)[C@@H](Cc2ccc(O)cc2)NC(=O)[C@H](CC(C)C)NC(=O)[C@H](CCCCN)NC(=O)[C@H](C(C)C)NC(=O)[C@H](CCCCN)NC(=O)[C@H](CC(C)C)NC(=O)[C@@H]2CCCN2C(=O)[C@@H](Cc2ccc(O)cc2)NC(=O)[C@H](C(C)C)NC(=O)[C@H](CCCCN)NC1=O (HELM PEPTIDE1{K.L.K.V.[dY].P.L.K.V.K.L.[dY].P.V}$PEPTIDE1,PEPTIDE1,1:R1-14:R2$$$V2.0) | 3.9 |
| 8 (≈ 4.77 µM) | 32 (≈ 19.1 µM) | 32 (≈ 19.1 µM) | 16 (≈ 9.54 µM) | 32 (≈ 19.1 µM) | 8 (≈ 4.77 µM) | > 64 | 8 (≈ 4.77 µM) | 64 (≈ 38.2 µM) | CC(C)C[C@@H]1NC(=O)[C@H](CCCN)NC(=O)[C@H](C(C)C)NC(=O)[C@@H]2CCCN2C(=O)[C@@H](Cc2ccccc2)NC(=O)[C@H](CC(C)C)NC(=O)[C@H](CCCN)NC(=O)[C@H](C(C)C)NC(=O)[C@H](CCCN)NC(=O)[C@H](CC(C)C)NC(=O)[C@@H]2O[C@H](CNC(=O)[C@H](C(C)C)NC(=O)[C@@H](CCCN)NC1=O)[C@@H](OCc1ccccc1)[C@@H]2OCc1ccccc1 | 500 |
| 16 (≈ 10.7 µM) | 64 (≈ 42.8 µM) | 64 (≈ 42.8 µM) | > 64 | > 64 | > 64 | > 64 | 64 (≈ 42.8 µM) | > 64 | CC(C)C[C@@H]1NC(=O)[C@H](CCCN)NC(=O)[C@H](C(C)C)NC(=O)[C@@H]2CCCN2C(=O)[C@@H](Cc2ccccc2)NC(=O)[C@H](CC(C)C)NC(=O)[C@H](CCCN)NC(=O)[C@H](C(C)C)NC(=O)[C@H](CCCN)NC(=O)[C@H](CC(C)C)NC(=O)[C@@H]2O[C@H](CNC(=O)[C@H](C(C)C)NC(=O)[C@@H](CCCN)NC1=O)[C@@H](O)[C@@H]2O | > 500 |
| 4 (≈ 2.52 µM) | 16 (≈ 10.1 µM) | 16 (≈ 10.1 µM) | 8 (≈ 5.04 µM) | 16 (≈ 10.1 µM) | 4 (≈ 2.52 µM) | > 64 | 4 (≈ 2.52 µM) | 16 (≈ 10.1 µM) | CC(C)C[C@@H]1NC(=O)[C@H](CCCN)NC(=O)[C@H](C(C)C)NC(=O)[C@@H]2CCCN2C(=O)[C@@H](Cc2ccccc2)NC(=O)[C@H](CC(C)C)NC(=O)[C@H](CCCN)NC(=O)[C@H](C(C)C)NC(=O)[C@H](CCCN)NC(=O)[C@H](CC(C)C)NC(=O)[C@@H]2O[C@H](CNC(=O)[C@H](C(C)C)NC(=O)[C@H](CCCN)NC1=O)[C@@H](OCc1ccccc1)[C@@H]2O | 15.6 |
| 8 (≈ 5.04 µM) | 32 (≈ 20.2 µM) | 32 (≈ 20.2 µM) | 32 (≈ 20.2 µM) | 32 (≈ 20.2 µM) | 16 (≈ 10.1 µM) | > 64 | 8 (≈ 5.04 µM) | 64 (≈ 40.3 µM) | CC(C)C[C@@H]1NC(=O)[C@H](CCCN)NC(=O)[C@H](C(C)C)NC(=O)[C@@H]2CCCN2C(=O)[C@@H](Cc2ccccc2)NC(=O)[C@H](CC(C)C)NC(=O)[C@H](CCCN)NC(=O)[C@H](C(C)C)NC(=O)[C@H](CCCN)NC(=O)[C@H](CC(C)C)NC(=O)[C@@H]2O[C@H](CNC(=O)[C@H](C(C)C)NC(=O)[C@@H](CCCN)NC1=O)[C@@H](OCc1ccccc1)[C@@H]2O | 500 |

| Compound | MIC [1] [µg/mL] | MIC (Enterobacter cloacae) [µg/mL] | MIC (Escherichia coli) [µg/mL] | MIC (Enterococcus faecalis) [µg/mL] | MIC (Klebsiella pneumoniae) [µg/mL] | MIC (Staphylococcus aureus) [µg/mL] | MIC (Proteus mirabilis) [µg/mL] | MIC (Bacillus cereus) [µg/mL] | MIC (Pseudomonas aeruginosa) [µg/mL] | HD100 [2] [µM] |
| --- | --- | --- | --- | --- | --- | --- | --- | --- | --- | --- |
| CC(C)C[C@@H]1NC(=O)[C@H](CCCN)NC(=O)[C@H](C(C)C)NC(=O)[C@@H]2CCCN2C(=O)[C@@H](Cc2ccccc2)NC(=O)[C@H](CC(C)C)NC(=O)[C@H](CCCN)NC(=O)[C@H](C(C)C)NC(=O)[C@@H]2CCCN2C(=O)[C@@H](Cc2ccccc2)NC1=O [GRAMICIDIN S] (HELM PEPTIDE1{L.[dF].P.V.[Orn].L.[dF].P.V.[Orn]}$PEPTIDE1,PEPTIDE1,1:R1-10:R2$$$V2.0) | 4 (≈ 3.5 µM) | 64 (≈ 56.1 µM) | 32 (≈ 28 µM) | 8 (≈ 7.01 µM) | 64 (≈ 56.1 µM) | 4 (≈ 3.5 µM) | > 64 | 4 (≈ 3.5 µM) | 64 (≈ 56.1 µM) | 62.5 |
